Legend:
Canis familiaris [1] = organism: Canis familiaris; assay: Positive inotropic in the isolated papillary muscle of the dog.; assay type: functional, Canis lupus familiaris
How it was run: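 Right ventricular anterior papillary muscle with septum, from mongrel dogs (7–12 kg, pentobarbital 30 mg/kg iv). It was perfused at about 100 mmHg via the septal artery with blood from a heparinized donor dog and paced at 120/min (1 ms pulses, about 1.5× threshold). Isometric tension was recorded. Saline solutions were injected intra-arterially, with amrinone as reference. ED15 (15% rise in developed tension) was taken from log dose-response curves. Results are mean ± SEM (n = 7) or mean ± range (n = 2).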

Canis familiaris [2] = assay: Inotropic activity determined by evaluating the % change in Systolic Blood Pressure (SBP) at a dose of 100 ug/kg administered intravenously […]; assay type: functional, Canis lupus familiaris, Muscle tissue
How it was run: (§1)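 Mongrel dogs of either sex, 7–15 kg, anesthetized with sodium pentobarbital (30 mg/kg iv), open-chest, intubated and ventilated on room air. Compounds given intravenously. A femoral artery catheter with pressure transducer recorded SBP and DBP. dP/dtmax, right ventricular contractile force, cardiac output and heart rate were also recorded, as % change at each iv dose.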

Canis familiaris [3] = assay: Inotropic activity determined by evaluating the % change in contractile force (CF) of right ventricle at a dose of 300 ug/kg administered intravenously […]; assay type: functional, Canis lupus familiaris, Heart right ventricle; how it was run: as §1
Canis familiaris [4] = assay: Inotropic activity determined by evaluating the % change in Cardiac out put (CO)at a dose of 100 ug/kg administered intravenously […]; assay type: functional, Canis lupus familiaris; how it was run: as §1
Canis familiaris [5] = assay: Inotropic activity determined by evaluating the % change in Systolic Blood Pressure (SBP) at a dose of 300 ug/kg administered intravenously […]; assay type: functional, Canis lupus familiaris, Muscle tissue; how it was run: as §1
Canis familiaris [6] = assay: Inotropic activity determined by evaluating the % change in Heart Rate (HR) at a dose of 100 ug/kg administered intravenously […]; assay type: functional, Canis lupus familiaris; how it was run: as §1
Canis familiaris [7] = assay: Inotropic activity determined by evaluating the maximum rate of rise in left ventricular pressure at a dose of 300 ug/kg administered intravenously […]; assay type: functional, Canis lupus familiaris, Muscle tissue; how it was run: as §1
Canis familiaris [8] = assay: Inotropic activity determined by evaluating the % change in Diastolic Blood Pressure (DBP) at a dose of 100 ug/kg administered intravenously […]; assay type: functional, Canis lupus familiaris; how it was run: as §1
Canis familiaris [9] = assay: Inotropic activity determined by evaluating the % change in Cardiac out put (CO)at a dose of 300 ug/kg administered intravenously […]; assay type: functional, Canis lupus familiaris; how it was run: as §1
Canis familiaris [10] = organism: Canis familiaris; assay: Positive inotropic activity determined in the […](that produced 30% increase in dose- response curves [dP/dt(max)]); assay type: functional; conditions: Canis lupus familiaris
How it was run: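 In the anesthetized open-chest dog (mongrel, 7–15 kg, pentobarbital 30 mg/kg iv, ventilated on room air), compounds were given intravenously and LV dP/dtmax was recorded. The dose giving a 30% rise in dP/dtmax was read from the dose-response curves. Results are mean ± SEM (n = 3) or mean ± range (n = 2).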

Canis familiaris [11] = assay: Inotropic activity determined by evaluating the % change in Diastolic Blood Pressure (DBP) at a dose of 300 ug/kg administered intravenously […]; assay type: functional, Canis lupus familiaris; how it was run: as §1
Canis familiaris [12] = assay: Inotropic activity determined by evaluating the % change in Heart Rate (HR) at a dose of 300 ug/kg administered intravenously […]; assay type: functional, Canis lupus familiaris, Muscle tissue; how it was run: as §1
Canis familiaris [13] = assay: Inotropic activity determined by evaluating the % change in contractile force (CF) of right ventricle at a dose of 100 ug/kg administered intravenously […]; assay type: functional, Canis lupus familiaris, Heart right ventricle; how it was run: as §1
Canis familiaris [14] = assay: Inotropic activity determined by evaluating the maximum rate of rise in left ventricular pressure at a dose of 100 ug/kg administered intravenously […]; assay type: functional, Canis lupus familiaris, Muscle tissue; how it was run: as §1
Canis familiaris [15] = assay: Inotropic activity determined by evaluating the % change in Diastolic Blood Pressure (DBP) at a dose of 30 ug/kg administered intravenously […]; assay type: functional, Canis lupus familiaris; how it was run: as §1
Canis familiaris [16] = assay: Inotropic activity determined by evaluating the % change in contractile force (CF) of right ventricle at a dose of 30 ug/kg administered intravenously […]; assay type: functional, Canis lupus familiaris, Heart right ventricle; how it was run: as §1
Canis familiaris [17] = assay: Inotropic activity determined by evaluating the % change in Heart Rate (HR) at a dose of 30 ug/kg administered intravenously […]; assay type: functional, Canis lupus familiaris; how it was run: as §1
Canis familiaris [18] = assay: Inotropic activity determined by evaluating the % change in Systolic Blood Pressure (SBP) at a dose of 30 ug/kg administered intravenously […]; assay type: functional, Canis lupus familiaris, Muscle tissue; how it was run: as §1
Canis familiaris [19] = assay: Inotropic activity determined by evaluating the maximum rate of rise in left ventricular pressure at a dose of 30 ug/kg administered intravenously […]; assay type: functional, Canis lupus familiaris, Muscle tissue; how it was run: as §1
Canis familiaris [20] = assay: Inotropic activity determined by evaluating the % change in Cardiac out put (CO)at a dose of 30 ug/kg administered intravenously […]; assay type: functional, Canis lupus familiaris; how it was run: as §1
Canis familiaris [21] = assay: Inotropic activity determined by evaluating the % change in contractile force (CF) of right ventricle at a dose of 10 ug/kg administered intravenously […]; assay type: functional, Canis lupus familiaris, Heart right ventricle; how it was run: as §1
Canis familiaris [22] = assay: Inotropic activity determined by evaluating the % change in Cardiac out put (CO)at a dose of 10 ug/kg administered intravenously […]; assay type: functional, Canis lupus familiaris; how it was run: as §1
Canis familiaris [23] = assay: Inotropic activity determined by evaluating the % change in Diastolic Blood Pressure (DBP) at a dose of 10 ug/kg administered intravenously […]; assay type: functional, Canis lupus familiaris; how it was run: as §1
Canis familiaris [24] = assay: Inotropic activity determined by evaluating the % change in Heart Rate (HR) at a dose of 10 ug/kg administered intravenously […]; assay type: functional, Canis lupus familiaris; how it was run: as §1
Canis familiaris [25] = assay: Inotropic activity determined by evaluating the maximum rate of rise in left ventricular pressure at a dose of 10 ug/kg administered intravenously […]; assay type: functional, Canis lupus familiaris, Muscle tissue; how it was run: as §1
Canis familiaris [26] = assay: Inotropic activity determined by evaluating the % change in Systolic Blood Pressure (SBP) at a dose of 10 ug/kg administered intravenously […]; assay type: functional, Canis lupus familiaris; how it was run: as §1

Row | SMILES | ED15 (Canis familiaris [1]) | Change of SBP (Canis familiaris [2]) | Change of CO (Canis familiaris [4]) | Change of HR (Canis familiaris [6]) | Change of DBP (Canis familiaris [8]) | ED30 (Canis familiaris [10]) | Change of CF (Canis familiaris [13]) | dP/dt (Canis familiaris [14]) | Change of DBP (Canis familiaris [15]) | Change of CF (Canis familiaris [16]) | Change of HR (Canis familiaris [17]) | Change of SBP (Canis familiaris [18]) | dP/dt (Canis familiaris [19]) | Change of CO (Canis familiaris [20]) | further results
1 | Cl.O=C1CCC(c2ccc(Nc3ccnc4ccccc34)cc2)=NN1 | >300 µg |  |  |  |  |  |  |  |  |  |  |  |  |  | 
2 | CCC1CC(=O)NN=C1c1ccc(Nc2ccncc2)cc1.Cl (stereo unspecified) | 23 µg | -8.8% | 15.2% | 12% | -15.1% | 0.256 mg/kg | 23.7% | 20.4% |  |  |  |  |  |  | Change of CF (Canis familiaris [3]): 35.7%; Change of SBP (Canis familiaris [5]): -11.1%; dP/dt (Canis familiaris [7]): 34.8%; Change of CO (Canis familiaris [9]): 19.2%; Change of DBP (Canis familiaris [11]): -18.3%; Change of HR (Canis familiaris [12]): 22.5%
3 | CC1CC(=O)NN=C1c1ccc(N(C)c2ccncc2)cc1.Cl (stereo unspecified) | 18.5 µg | -5.5% | 13.3% | 22.8% | -13.9% | > 0.1 mg/kg | 41.2% | 27.5% | -3.2% | 13% | 2.6% | -0.6% | 11% | 8.9% | 
4 | Cl.Oc1ccc(-c2ccc(Nc3ccncc3)cc2)nn1 | 50 µg | -22.3% | 7.7% | 4.2% | -27.6% | 0.022 mg/kg | 33.7% | 57.1% | -20% | 19.9% | 2.4% | -11.9% | 39.6% | 5.4% | Change of CF (Canis familiaris [21]): 11%; Change of CO (Canis familiaris [22]): 1.6%; Change of DBP (Canis familiaris [23]): -7.5%; Change of HR (Canis familiaris [24]): 1.3%; dP/dt (Canis familiaris [25]): 20.2%; Change of SBP (Canis familiaris [26]): -3.6%
5 | CN(c1ccc(C2=NNC(=O)CC2)cc1)c1ccccn1.Cl | 5.6 µg | -10.5% | 18.7% | 9.5% | -17.8% | > 0.1 mg/kg | 37.7% | 32.5% | -9.6% | 16.5% | 4.5% | -6.3% | 14.3% | 13.2% | 
6 | Cl.O=C1CCC(c2ccc(Nc3ccccn3)cc2)=NN1 | 17.5 µg | -27.2% | 22.1% | 16.7% | -25.5% | 0.106 mg/kg | 40.5% | 37.8% | -15.6% | 22% | 6.7% | -13.7% | 16.1% | 13.9% | 
7 | Cl.O=C1CCC(c2ccc(Nc3ncccn3)cc2)=NN1 | 165 µg |  |  |  |  |  |  |  |  |  |  |  |  |  | 
8 | CN(c1ccncc1)c1ccc(C2=NNC(=O)CC2)cc1.Cl | 38 µg | -2.1% | 5.9% | 1.4% | -4% | > 0.3 mg/kg | 11% | 13.6% |  |  |  |  |  |  | Change of CF (Canis familiaris [3]): 20%; Change of SBP (Canis familiaris [5]): -5.8%; dP/dt (Canis familiaris [7]): 17.8%; Change of CO (Canis familiaris [9]): 8.7%; Change of DBP (Canis familiaris [11]): -10.3%; Change of HR (Canis familiaris [12]): 2.7%
9 | O=C1CCC(c2ccc(-n3ccnc3)cc2)=NN1 [IMAZODAN] |  | -16.9% | 35.5% | 16.1% | -28.3% | 0.046 mg/kg | 83.8% | 49.3% | -16.5% | 42.2% | 8.1% | -9.6% | 22.3% | 26.3% | Change of CF (Canis familiaris [21]): 13.8%; Change of CO (Canis familiaris [22]): 11.2%; Change of DBP (Canis familiaris [23]): -8.1%; Change of HR (Canis familiaris [24]): 3.6%; dP/dt (Canis familiaris [25]): 10.3%; Change of SBP (Canis familiaris [26]): -4.8%

Source: ChEMBL document CHEMBL1123853, “A novel class of cardiotonics. Synthesis and pharmacological properties of [4-(substituted-amino)phenyl]pyridazinones and related derivatives” (1987)
